# Experimental data from ChEMBL document CHEMBL4513216, “Probing the Open Global Health Chemical Diversity Library for Multistage-Active Starting Points for Next-Generation Antimalarials” (ACS Infect Dis, 2020).
# Test: Toxicity liver stage against HepG2, at 10uM
# Format: cell-based
# Set-up: test concentration 10 uM, cell line HepG2-A16-CD81EGFP
# Settings: human, HepG2-A16-CD81EGFP cells; read-out: INHIBITION
# In short: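 Uninfected HepG2-A16-CD81EGFP cells, 3 × 10^3 per well, 1536-well, plated on prespotted compound at 10 μM final, parasite-free screening media added to match infected plates; puromycin 10 μM positive, DMSO 0.5% negative; run in parallel with 48 h PbLuc assay at 37 °C, 5% CO2; viability by CellTiter-Glo luminescence, normalized to controls.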
row,Structure (SMILES),cytotoxicity at 10 µM [%]
1,O=C(Nc1nc2c(s1)CN(S(=O)(=O)C1CC1)CC2)c1ccsc1,24.9
2,CCN(CC)C(=O)c1nc2c(s1)CCN(C(=O)CCC(=O)OC)CC2,12.9
3,O=C(c1ncn2c(C3CCN(CC4CC4)CC3)ccnc12)N1CCCC1,-3
4,Cc1ccc(C(=O)N2CCc3ncnc(C)c3CC2)cn1,9.75
5,CCc1c(C)nc2n(c1=O)CC(C(=O)Nc1nccs1)CS2 (stereo unspecified),1.83
6,O=C(Cn1cc(C(=O)O)ccc1=O)Nc1ccc(F)cc1Cl,0.381
7,Cc1cc2nc(SCC(=O)NC(C)C)n(Cc3ccco3)c(O)c-2n1,10.5
8,COCCCNC(=O)CCn1nc(C)c2ccccc21,9.87
9,COc1ccc(-c2cc(C3CCCCCN3S(C)(=O)=O)on2)cc1 (stereo unspecified),0.46
10,CS(=O)(=O)c1cc(Cl)cnc1C1CCN(C(=O)C2CCCO2)CC1 (stereo unspecified),4.38
11,N#Cc1ccc(S(=O)(=O)Nc2ccc(N3CCOCC3)cn2)cc1,0.966
12,CC(C)Cc1nc(CS(=O)(=O)C(C)C(=O)N2CCOCC2)no1 (stereo unspecified),3.13
13,CN(CCc1nc(-c2cccc(Cl)c2)no1)CCn1cccn1,8.86
14,O=C(NC(C1CC1)C1CC1)c1cccc[n+]1[O-],10.8
15,NC(=O)Nc1cccc(CNC(=O)CCCOCc2ccccc2)c1,-8.06
16,Cc1cc(C2CCCN(C(=O)COc3ccc(F)cc3F)C2)n[nH]1 (stereo unspecified),5.93
17,Cc1cccc2nc(CNC(=O)N3CCC(N4CC=CC4)C3)cn12 (stereo unspecified),5.88
18,CC(=O)N(Cc1ncc(C)o1)C1CCN(CCc2ccncc2)C1 (stereo unspecified),1.3
19,Cc1noc(CCCC(=O)Nc2cc(C(F)(F)F)c[nH]c2=O)n1,-10.8
20,COc1ccc(NC2CCN(C3CC3)C2=O)cn1 (stereo unspecified),-10
21,CN(Cc1nnc(C2CCC2)o1)C(C(N)=O)c1cccc(F)c1 (stereo unspecified),16.7
22,O=C(NCC1CCCCO1)c1ccc(-c2cccs2)[nH]c1=O (stereo unspecified),-7.03
23,O=C(O)c1ccc(S(=O)(=O)Nc2cccc(CC(F)(F)F)c2)c(F)c1,-6.19

row,Structure (SMILES),cytotoxicity at 10 µM [%]
1,Cc1ncc(-c2ccnc(N3CCCCCC3)n2)c(-c2cccnc2)n1,6.21
2,Cc1nn(C)c2nc(N3CCC(C(O)c4nccn4C)CC3)sc12 (stereo unspecified),0.79
3,CC(C)CCN1CCNC(=O)C1CC(=O)NCCc1cc(O)ncn1 (stereo unspecified),-0.806
4,COC(=O)N1CCCCC1C(=O)N1CCN(c2ncccc2C)CC1 (stereo unspecified),3.37
5,Cc1ccc(C)c(OCc2cc(C(=O)N(C)Cc3cnn(C)c3)no2)c1,-6.12
6,Cc1nc(CN2CCC(Oc3ccc(F)cc3C)(C(=O)O)CC2)co1,2.28
7,Cc1nn(CCO)cc1CN1CCCN(C2CCCC2)CC1,0.292
8,COc1ccc(-n2cccn2)cc1S(=O)(=O)N1C[C@H](C2CC2)[C@@H](N)C1,4.69
9,Cc1ccc(-c2nc(CNC3CCc4ncnn4C3)co2)cc1 (stereo unspecified),-3.75
10,COc1ccccc1C(=O)Nc1cc(CC(C)C)nn1C,-12.5
11,Cc1cccc(OCCNC(=O)CN2CCCC2Cn2cncn2)c1 (stereo unspecified),-4.03
12,Cc1nc(CN2CCCN(C(=O)CCc3ccco3)CC2)cs1,0.386
13,CCNC(c1ccc(C)cc1)c1cccnc1 (stereo unspecified),0.533
14,COc1ccc(CCNC(=O)NCC(O)c2cccc(F)c2)cc1 (stereo unspecified),-6.33
15,CSc1nccn1-c1cccc(C(=O)NCc2nnc(C)n2C)c1,-9.46
16,O=C(CCn1cccn1)N1CCN(CC(F)F)CC1,-5.11
17,CN(Cc1ncc[nH]1)CC(c1cccs1)N1CCOCC1 (stereo unspecified),-4.22
18,CC(NC(=O)NCCCOC1CCCCC1)c1nncn1C (stereo unspecified),-7.47
19,CC(CC#N)NC(=O)c1cc(Br)c2c(c1)OCCO2 (stereo unspecified),5.56
20,O=C(COc1cccc(Br)c1)N1CCOCC1c1ncon1 (stereo unspecified),-9.36
21,CC(Cn1cccn1)NC(=O)NCc1ccc(S(N)(=O)=O)cc1 (stereo unspecified),3.63
22,CCc1ccc(CN2CCc3ncnc(N4CCOCC4)c3CC2)o1,-2.05
23,CCCn1nccc1NC(=O)CN1CCc2c(nc(C(C)C)n2C)C1,4.02
